The record followed here is the EternaBench riboswitch data.

The test system of this data set is MS2 coat protein. Kind of data set: apparent Kd, MS2 coat protein; higher = weaker binding; RNA-MaP array; FMN 200 µM where present. The method, boiled down: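 On Illumina sequencing-chip clusters, designs were transcribed by stalled E. coli RNA polymerase and titrated with SNAP-549-labelled MS2 coat protein (0.7 or 1.5 nM, doubling to 3 µM), without and then with constant ligand, in 100 mM Tris-HCl pH 7.5, 80 mM KCl, 4 mM MgCl2, BSA, DTT, yeast tRNA and Tween-20. Apparent Kd is the median of filtered per-cluster curve fits to green signal normalised to red-channel RNA signal and control-cluster median Fmax.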

Setting [1] is: designed as: OFF switch for flavin mononucleotide, no ligand.
Setting [2] is: ligand present: flavin mononucleotide, designed as: OFF switch for flavin mononucleotide.
Setting [3] is: designed as: ON switch for flavin mononucleotide, no ligand.
Where [4] appears, read: ligand present: flavin mononucleotide, designed as: ON switch for flavin mononucleotide.

What is called apparent Kd is a dissociation constant that holds for the conditions of the assay. On to “AAUUGACACGUAGGAUAUCGAUCUAUAUUAACUCGAGAAGGACGUACAUGAGGAUCACCCAUGUUUAAUGGAGUAGAUAUGUUG”, for which the “apparent Kd” value reads like this: under setting [1], 82.8 nM; under setting [2], 308 nM.
As to “UUGGAGUUCGUAGGAUAUGUAGGAUAUUCCUACAUGAGGAUCACCCAUGUAUGCAUGGAAGAAGGACAGAAGGACGAGCUCCAU”, the “apparent Kd” value under setting [3] worked out at 184 nM and the “apparent Kd” value under setting [4] is 13 nM.
In the case of “GGUCGUCAAGUCAGGAUAUCGUAUAAUAGAUAUAACGAGAAGGGACAUGAGGAUCACCCAUGUCGUCUCAUCAG”, the “apparent Kd” value came to 17.1 nM under setting [1] and 23.7 nM under setting [2].
The matching figures for “GAAAACGGAGAGGAUAUUUGAGAUCAAAGCUCCAAAGAAGGCUCCACAUGAGGAUCACCCAUGUGGUCUUCAAA”: 13.5 nM and 111 nM.
Turning to “AGUAUGCGGCAGGAUAUCCAUCCGCGAAAAGGUGGAGAAGGGCUGACAUGAGGAUCACCCAUGUGCGUCUUGUA”, the “apparent Kd” value was 29.7 nM under setting [1] and 31 nM under setting [2].
For “GAUCGUAUCCUAGGAUAUUCAUUAAACAUGAGGAUCACCCAUGUUAAUUUGGGAGAAGGAGGAUACGAUCAACAGCGAAAGCUG”, the “apparent Kd” value under setting [3] was found to be 10.6 nM and the “apparent Kd” value under setting [4] came out at 5.15 nM.
The matching figures for “AGCUACGUUUCGUAGCAGUGUCAUCGAGAAGGCCUUAUAACAUGAGGAUCACCCAUGUUAACAUGGGAGGAUAUCGAUGAUACA”: 10.5 nM and 5.34 nM.
For the sequence “AUUAUGUUAGGAUAUGCUUAUGGUGGAUAGUCCGAUAUGAUGCAGAAGGGACAUGAGGAUCACCCAUGUACUGA”, the “apparent Kd” value reads like this: under setting [1], 27.3 nM; under setting [2], 29.5 nM.
Taken in the same sequence, the figures for “CUAUUCCGAGGAUAUACAUGAGGAUCACCCAUGUCGGGCCUCCGCGUUUAGCGCCUCAGUAGAAGGCGGGUUUC” were 19.1 nM and 25.4 nM.
“GGGUACAUGGGAGGAUAUCCUCAUGAGACAUGAGGAUCACCCAUGUAUUAUAAGCCGAAAGGCAAGGAGAAGGCCCAUGUACCG”: the “apparent Kd” value runs as follows: under setting [3], 30.2 nM; under setting [4], 17 nM.
With “UCAUGAUAUGUAGGAUAUCACAUUUAUUGAUUAAUAUAUGAAUAUAGAAUUUGAGAAGGACAUUUACAUGAGGAUCACCCAUGU”, the “apparent Kd” value by setting is: under setting [1], 15.8 nM; under setting [2], 16.7 nM.
As for “AUGAUUAUACAAGGAUAUCAAUUGUAUACAAGUCUUACAUGAGGAUCACCCAUGUUAAAUUUUUUUGAGAAGGUGUGUUGUCAG”, the “apparent Kd” value turned out to be 35.6 nM under setting [3] and 30.6 nM under setting [4].
On to “AUCAGCUUGACAGGAUAUACAUGACUGCGAAAGCAGUCUAUCUUAAUAACAUGAGGAUCACCCAUGUAGAAGGGUCGAGCUGAU”, for which the “apparent Kd” value under setting [1] came out at 17.8 nM and the “apparent Kd” value under setting [2] amounted to 27 nM.
Regarding “CAUAAGAUAGGAUAUACAGGCCCGUCUUUAUAUUGAUCCCGACAUGAGGAUCACCCAUGUAGAAGGAUCAUAUG”, the “apparent Kd” value was 13.7 nM under setting [1] and 15.2 nM under setting [2].
The matching figures for “UCCAACAUGAGGAUCACCCAUGUACAGGAUAUUAGAUCAGCUCAGCGCGUCCGUCAAGAUAUUUCUAAGAAGGGUACUGGGUAC”: 20.2 nM and 33.1 nM.
Taken in the same sequence, the figures for “GGAUGAGAAACUCAUCCAAAUCGAACAUGAGGAUCACCCAUGUAGGAUAUGCUACUCAAAGAGUAGCAGAAGGACAUGUGCUUU” were 35 nM and 232 nM.
The matching figures for “GGUGGCGUGAUAACGCUAGAUAUAACAUGAGGAUCACCCAUGUAGGAUAUCCCGCCGUGAGGGCGGGAGAAGGACAACCGAUGG”: 37.1 nM and 34.9 nM.
With “UGCGUUUGAGGAUAUACGUAGAAUUAGAUUCAUGUAAAACUACAUGAGGAUCACCCAUGUAGAAGGCAAGCGCU”, the “apparent Kd” value was 17.7 nM under setting [1] and 79.4 nM under setting [2].
On to “UGACUGAAGCAAGGAUAUUGUAAAGUUAUCGUACAAGAAGGUGCUGUUUAUGUCUCUUUACAUGAGGAUCACCCAUGUUUUUAU”, for which the “apparent Kd” value under setting [3] stood at 32.8 nM and the “apparent Kd” value under setting [4] was 24.6 nM.
The matching figures for “AUUAAACAUGAGGAUCACCCAUGUCAACAAAGUCGAGGAUAUGGGCAUAUUAUCUUAUUUCCAGAAGGCGAAUAAU”: 121 nM and 33.9 nM.
In the case of “AACGGGUGGGUAGGAUAUGGCUAUGUCUCAUUGCUAGAAGGGCCAGCUGCUACAUGAGGAUCACCCAUGUCGUAGUGCACCCAG”, the “apparent Kd” value came to 72.4 nM under setting [3] and 40.3 nM under setting [4].
Consider “AACCUAGUCAUAGGAUAUACAGGCAAAGCCAAAGUAGAAGGAUGACACAUGAGGAUCACCCAUGUGGUCCUUGAACAAAAUAAC”, for which the “apparent Kd” value came out at 27 nM under setting [1] and 196 nM under setting [2].
With “AUAUCUUAUGAGAAGGCGAUCAUGAAACAUGAUCGAGGAUAUCAUGUAAACAUGAGGAUCACCCAUGUAUGGGUAUUAUGGUAU”, the “apparent Kd” value stood at 89.4 nM under setting [3] and 57 nM under setting [4].
For “UUCUUUGUUGUGAGGAUAUCGUAUUCUUUUUGUUACGAGAAGGCACAUGAGGAUCACCCAUGUUUCUUGAUGUU”, the “apparent Kd” value is 16.9 nM under setting [1] and 45.8 nM under setting [2].
Regarding “UCAUACGGUGAGGAUAUCUCCGCUAAAGUGUGUAGAGAAGGCGCUACAUGAGGAUCACCCAUGUUUAUGGGCAG”, the “apparent Kd” value under setting [1] is 403 nM and the “apparent Kd” value under setting [2] worked out at 228 nM.
Taken in the same sequence, the figures for “GGAAAACAUGAGGAUCACCCAUGUGAGGAUAUCGAUGUCCAAAAACAAGUGCGGGACUCGAGAAGGCACUUGGA” were 35 nM and 23.2 nM.
The matching figures for “UAGUAUAAGGGCAUUAAACAUGAGGAUCACCCAUGUACGAUAGAGGAUAUGCAUUUCAGUUUAGAGUAGAAGGUUAGAGAAUUG”: 39.5 nM and 41.6 nM.
Taken in the same sequence, the figures for “GUCAGCUCGUGAGGAUAUACAACACUGCUUCGGCAGUGUAUUAAGAUCACAUGAGGAUCACCCAUGUAGAAGGCACAAGCUGAU” were 15.9 nM and 271 nM.
Regarding “ACGCCCUGAGGAUAUCUUUUCCCGUACAUGAGGAUCACCCAUGUUUUCCUCCGUGCUUCGAGAGAAGGCAGGCCCA”, the “apparent Kd” value runs as follows: under setting [1], 807 nM; under setting [2], 436 nM.
Take “GCCAGCGCAUGAGGAUAUGCUCCCGUUUCGGGAGCAGAAGGCAUGUCAUAAGACAUGAGGAUCACCCAUGUAGUCAAGAUGGCA”: the “apparent Kd” value under setting [3] worked out at 340 nM and the “apparent Kd” value under setting [4] came to 15.7 nM.
Regarding “GAGAGAUAGUAGGAUAUUCUGUACGGGUGACCAGGAGAAGGACUAACAUGAGGAUCACCCAUGUGGCUGGUCAU”, the “apparent Kd” value by setting is: under setting [1], 15.9 nM; under setting [2], 16.2 nM.
The matching figures for “GUAUCGUGAGGAUAUCAUGAUUGACUUUUAUUUUGUCAGCGUGAGAAGGCACAUGAGGAUCACCCAUGUGAUUA”: 22.6 nM and 50.5 nM.
Turning to “CUGAGUAGUCAGGAUAUGCUGUACAAAAGUACAGCAGAAGGGAUUACAUGAGGAUCACCCAUGUUGUCUUCAUG”, the “apparent Kd” value under setting [1] came to 160 nM and the “apparent Kd” value under setting [2] was 316 nM.
For “UUGAGGUGCAAGAAGGAUCACAUGAGGAUCACCCAUGUGAUGUGAAGUCUCGAGAUUUUAUAUCGAUAGGAUAUUGCACCGAAC”, the “apparent Kd” value reads like this: under setting [3], 5.13 nM; under setting [4], 5.33 nM.
“CACAAGAAAGUCGAAGGUUGAAGUAGAAGGACAAUAACAUGACAUGAGGAUCACCCAUGUGCCAUGUAGGAUAUGCUUUAAUCG”: the “apparent Kd” value runs as follows: under setting [1], 8.54 nM; under setting [2], 8.34 nM.
“AACCGACAUGAGGAUCACCCAUGUCAGGAUAUGGACUGACACCGAAAGAGUGGAGGAACCAGAAGGGACUGGGC”: the “apparent Kd” value is, setting by setting: under setting [1], 32.4 nM; under setting [2], 69.5 nM.
